Key:
[1] = target: T1, Voltage-gated L-type calcium channel (Rattus norvegicus, UniProt P22002+Q02485+P27732); assay: Percentage decrease in blood pressure at a dose of 135 uM/kg for 12-18 hr in spontaneously hypertensive rats.; type: functional, tissue-based
Outline: (§1)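 Spontaneously hypertensive rats, n = 5, given 135 µmol/kg orally; systolic pressure recorded directly; maximum percent fall from predrug control noted within 0-6, 6-12 and 12-18 h windows after dosing; mean of five rats.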

[2] = target: T1, Voltage-gated L-type calcium channel; assay: Percentage decrease in blood pressure at a dose of 135 uM/kg for 6-12 hr in spontaneously hypertensive rats.; type: functional, tissue-based; outline: as §1
[3] = target: T1, Voltage-gated L-type calcium channel; assay: Percentage decrease in blood pressure at a dose of 135 uM/kg for 0-6 h in spontaneously hypertensive rats.; type: functional, tissue-based; outline: as §1
[4] = Concentration required to cause 50% relaxation of maximal contraction in circumferential rabbit aorta strips in response to KCl (100 mM); type: functional, tissue-based, Oryctolagus cuniculus
[5] = Partition coefficient (logP); type: physicochemical; conditions: octanol/water

Row | Structure (SMILES) | Decrease in blood pressure [1] | Decrease in blood pressure [2] | Decrease in blood pressure [3] | IC50 ([4]; Oryctolagus cuniculus, Aorta) | logP [5] | IC50 [4]
1 | COc1ccc([C@@H]2Cc3c(cccc3C(F)(F)F)N(CCNC(C)C)C(=O)[C@@H]2C)cc1 | 10% | 15% | 17% | 950 nM |  | 
2 | CSc1ccc([C@@H]2Cc3c(cccc3C(F)(F)F)N(CCN(C)C)C(=O)[C@@H]2C)cc1 | 5% | 8% | 12% | 730 nM |  | 
3 | COc1ccccc1[C@@H]1Cc2cc(Cl)ccc2N(CCN(C)C)C(=O)[C@@H]1OC(C)=O | 0% | 2% | 2% |  |  | 
4 | COc1ccc([C@@H]2Cc3c(Cl)cccc3N(CCN(C)C)C(=O)[C@@H]2OC(C)=O)cc1 | 11% | 8% | 9% |  | 2.4 | 
5 | COc1ccc([C@@H]2Cc3cc(OC)ccc3N(CCN(C)C)C(=O)[C@@H]2OC(C)=O)cc1 | 10% | 8% | 15% |  | 1.2 | 
6 | COc1ccc([C@@H]2Cc3c(cccc3C(F)(F)F)N(CCN(C)CCCCc3ccccc3)C(=O)[C@@H]2OC(C)=O)cc1 | 24% | 23% | 28% | 73 nM |  | 
7 | COc1ccc([C@@H]2Cc3c(cccc3C(F)(F)F)N(CCCN(C)C)C(=O)[C@@H]2C)cc1 | 24% | 22% | 24% | 1100 nM |  | 
8 | COc1ccc([C@@H]2Cc3c(cccc3C(F)(F)F)N(CCN(C)C)C(=O)[C@@H]2O)cc1 | 28% | 26% | 21% |  | 2.1 | 
9 | CCc1ccc([C@@H]2Cc3c(cccc3C(F)(F)F)N(CCN(C)C)C(=O)[C@@H]2C)cc1 | 13% | 14% | 20% | 2400 nM |  | 
10 | CNc1ccc([C@@H]2Cc3c(cccc3C(F)(F)F)N(CCN(C)C)C(=O)[C@@H]2C)cc1 | 20% | 18% | 14% | 330 nM |  | 
11 | COc1ccc([C@@H]2Cc3c(cccc3C(F)(F)F)N(CCN(C)C)C(=O)[C@@H]2C)cc1OC | 5% | 5% | 3% | 3800 nM |  | 
12 | COc1ccc([C@@H]2Cc3c(cccc3C(F)(F)F)N(CCN(C(C)C)C(C)C)C(=O)[C@@H]2C)cc1 | 8% | 8% | 14% | 4200 nM |  | 
13 | COc1ccc([C@@H]2Cc3c(cccc3C(F)(F)F)N(CC(C)N(C)C)C(=O)[C@@H]2C)cc1 (stereo in doubt; 15l) | 14% | 17% | 26% | 360 nM |  | 
14 | COc1ccc([C@@H]2Cc3c(cccc3C(F)(F)F)N(CC(C)N(C)C)C(=O)[C@@H]2C)cc1 (stereo in doubt; 15m) | 12% | 16% |  |  |  | 400 nM
15 | C[C@H]1C(=O)N(CCN(C)C)c2cccc(C(F)(F)F)c2C[C@H]1c1ccc(O)cc1 | 7% | 5% | 10% | 160 nM |  | 
16 | COc1cccc([C@@H]2Cc3cc(Cl)ccc3N(CCN(C)C)C(=O)[C@@H]2OC(C)=O)c1 | 3% | 2% | 5% |  |  | 
17 | CNCCN1C(=O)[C@H](OC(C)=O)[C@H](c2ccc(OCOC)cc2)Cc2c1cccc2C(F)(F)F | 8% | 8% | 6% |  |  | 

Row | Structure (SMILES) | Decrease in blood pressure [1] | Decrease in blood pressure [2] | Decrease in blood pressure [3] | IC50 ([4]; Oryctolagus cuniculus, Aorta) | logP [5] | IC50 [4]
18 | C=CCN(C)CCN1C(=O)[C@H](OC(C)=O)[C@H](c2ccc(OC)cc2)Cc2c1cccc2C(F)(F)F | 25% | 26% | 28% | 170 nM |  | 
19 | C#CCN(C)CCN1C(=O)[C@H](OC(C)=O)[C@H](c2ccc(OC)cc2)Cc2c1cccc2C(F)(F)F | 25% | 25% | 26% | 3300 nM |  | 
20 | COc1ccc([C@@H]2Cc3cc(C(F)(F)F)ccc3N(CCN(C)C)C(=O)[C@@H]2CC(C)=O)cc1 | 28% | 28% | 23% |  | 2.7 | 
21 | COc1ccc([C@@H]2Cc3c(cccc3C(F)(F)F)N(CCN(C)C)C(=O)[C@@H]2OC(C)=O)cc1 | 20% | 27% | 31% | 150 nM |  | 
22 | COc1ccc([C@@H]2Cc3c(cccc3C(F)(F)F)N(C(C)CN(C)C)C(=O)[C@@H]2C)cc1 (stereo in doubt; 15o) | 16% | 16% | 16% |  |  | 2300 nM
23 | CNCCN1C(=O)[C@H](OC(C)=O)[C@H](c2ccc(OCCOC)cc2)Cc2c1cccc2C(F)(F)F | 7% | 5% | 5% | 39000 nM |  | 
24 | CNC(=O)CN1C(=O)[C@H](OC(C)=O)[C@H](c2ccc(OC)cc2)Cc2c1cccc2C(F)(F)F | 10% | 8% | 13% | 6200 nM |  | 
25 | COc1ccc([C@@H]2Cc3c(cccc3C(F)(F)F)N(CC[N+](C)(C)C)C(=O)[C@@H]2C)cc1.[I-] | 21% | 22% | 25% | 6200 nM |  | 
26 | COc1ccc([C@@H]2Cc3c(cccc3C(F)(F)F)N(CCN(C)C(C)=O)C(=O)[C@@H]2O)cc1 |  |  |  | 2200 nM |  | 
27 | COc1ccc([C@@H]2Cc3c(cccc3C(F)(F)F)N(CCN3CCCC3)C(=O)[C@@H]2C)cc1 | 11% | 10% | 8% | 1100 nM |  | 
28 | CCCN(C)CCN1C(=O)[C@H](OC(C)=O)[C@H](c2ccc(OC)cc2)Cc2c1cccc2C(F)(F)F | 28% | 26% | 27% | 190 nM |  | 
29 | CCC[C@H]1C(=O)N(CCN(C)C)c2ccccc2C[C@H]1c1ccc(OC)cc1 | 12% | 11% | 10% | 340 nM |  | 
30 | COc1ccc([C@@H]2Cc3c(cccc3C(F)(F)F)N(C(C)CN(C)C)C(=O)[C@@H]2C)cc1 (stereo in doubt; 15n) |  |  | 15% |  |  | 5900 nM
31 | COc1ccc([C@@H]2Cc3c(cccc3C(F)(F)F)N(CCN(C)C)C(=O)[C@@H]2C)cc1 | 22% | 22% | 28% | 76 nM |  | 
32 | CNCCN1C(=O)[C@H](OC(C)=O)[C@H](c2ccc(OC)cc2)Cc2c1cccc2C(F)(F)F | 32% | 34% | 32% |  |  | 
33 | COc1ccc([C@@H]2Cc3c(cccc3C(F)(F)F)N(CCN(C)C(C)C)C(=O)[C@@H]2C)cc1 | 14% | 15% | 18% | 810 nM |  | 
